Several values for one entry are separate records, joined by “and”; a condition that tells them apart may be missing. Equal values may be shown once. Entries after “also recorded” stand apart in the source; their conditions may differ. Read-outs that look alike come from different tables or passages of the source.
Experiments:
rat CAR [1] = target: T1, rat CAR (Rattus norvegicus, UniProt Q9QUS1); conditions: ref Omiecinski et al., 2011a; cited from earlier work
T1 sequence (Q9QUS1 1-358): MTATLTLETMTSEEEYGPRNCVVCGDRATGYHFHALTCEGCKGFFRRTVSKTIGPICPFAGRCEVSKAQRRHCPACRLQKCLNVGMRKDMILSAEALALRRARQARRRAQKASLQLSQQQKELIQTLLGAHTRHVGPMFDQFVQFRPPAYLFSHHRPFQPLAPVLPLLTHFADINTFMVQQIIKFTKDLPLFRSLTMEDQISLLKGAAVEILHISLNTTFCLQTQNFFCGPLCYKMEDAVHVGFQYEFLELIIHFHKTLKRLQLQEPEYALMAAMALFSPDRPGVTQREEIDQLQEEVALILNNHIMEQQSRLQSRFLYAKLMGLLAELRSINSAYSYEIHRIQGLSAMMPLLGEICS

rat CAR [2] = target: T1, rat CAR; experiment: Rat CAR reporter gene assay in COS-1 cells; assay type: cell-based; conditions: for Agonistic activity REC20 CAR: concentration showing 20% of the agonistic activity of 30 μM artemisinin; for Agonistic activity REC20 CAR / Inverse agonistic activity RIC20 CAR: ±SD; for Inverse agonistic activity RIC20 CAR: concentration showing 80% of the activity of the vehicle control
rat PXR [3] = target: T2, rat PXR (Rattus norvegicus, UniProt Q9R1A7); experiment: Rat PXR reporter gene assay in COS-1 cells; assay type: cell-based; conditions: for Agonistic activity REC20 PXR: concentration showing 20% of the agonistic activity of 1 μM PCN, ±SD
T2 sequence (Q9R1A7 1-431): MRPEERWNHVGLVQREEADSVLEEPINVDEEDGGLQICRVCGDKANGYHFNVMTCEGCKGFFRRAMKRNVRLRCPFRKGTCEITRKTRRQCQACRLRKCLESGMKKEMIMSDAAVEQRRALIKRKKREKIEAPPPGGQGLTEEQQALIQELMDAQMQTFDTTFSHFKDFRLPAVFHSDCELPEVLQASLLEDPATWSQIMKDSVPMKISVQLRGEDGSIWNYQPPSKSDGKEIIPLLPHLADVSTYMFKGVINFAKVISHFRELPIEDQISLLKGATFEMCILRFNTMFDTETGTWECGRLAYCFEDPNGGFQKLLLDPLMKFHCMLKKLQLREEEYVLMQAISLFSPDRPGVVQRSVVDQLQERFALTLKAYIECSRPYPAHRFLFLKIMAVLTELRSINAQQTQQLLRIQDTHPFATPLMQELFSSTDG
Method in brief: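 COS-1 cells (1×10^4/well) co-transfected with rat PXR expression, reporter and Renilla control plasmids via jetPEI. After 24 h, test compound or 0.1% DMSO added in serum-free D-MEM for 24 h. Dual-luciferase read-out, firefly normalized to Renilla, fold vs vehicle. REC20: concentration reaching 20% of 1 μM PCN activity. Mean ± SD, ≥3 experiments in duplicate; Dunnett's test.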

human CAR = conditions: cited from earlier work
mouse CAR = conditions: cited from earlier work
rat PPARα = target: T3, rat PPARα (Rattus norvegicus, UniProt P37230); experiment: Rat PPARα reporter gene assay in COS-1 cells; assay type: cell-based; conditions: concentration showing 20% of the agonistic activity of 30 μM BZF; ±SD
T3 sequence (P37230 1-468): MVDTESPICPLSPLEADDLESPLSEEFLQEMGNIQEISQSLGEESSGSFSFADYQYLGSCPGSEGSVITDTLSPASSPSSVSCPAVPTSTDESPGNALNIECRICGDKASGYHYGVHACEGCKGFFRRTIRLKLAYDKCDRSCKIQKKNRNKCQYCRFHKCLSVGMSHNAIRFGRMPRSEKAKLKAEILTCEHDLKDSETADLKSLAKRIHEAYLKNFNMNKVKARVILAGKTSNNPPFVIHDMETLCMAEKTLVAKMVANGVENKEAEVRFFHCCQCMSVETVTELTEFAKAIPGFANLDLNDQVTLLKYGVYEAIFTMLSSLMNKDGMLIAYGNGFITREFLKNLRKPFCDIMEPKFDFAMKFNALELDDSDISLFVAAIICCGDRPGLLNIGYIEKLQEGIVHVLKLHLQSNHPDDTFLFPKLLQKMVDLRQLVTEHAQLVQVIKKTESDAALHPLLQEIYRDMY

mouse PPARα = conditions: among 12 pyrethroid pesticides; ref Takeuchi et al., 2006; cited from earlier work
rat CAR [4] = target: T1, rat CAR; assay type: cell-based; conditions: 3–10 μM
Method in brief: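 Microsomal mix: NADPH-generating system plus PB/MC-induced male SD rat liver microsomes (60 mg protein) in pH 7.4 phosphate, 30 min, 37 °C; boiled-microsome control. Extracts dried, redissolved in DMSO, diluted into serum-free medium. CAR-transfected COS-1 cells dosed 12 h after transfection, 24 h exposure. Firefly/Renilla luciferase read as fold vs vehicle; 3 experiments, Student's t-test vs boiled.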

rat PXR [5] = target: T2, rat PXR; assay type: cell-based; conditions: microsomes of PB- and MC-treated rats, NADPH, vs boiled microsomes
Method in brief: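 Test compound (1 μmol) incubated 30 min at 37 °C in 0.1 M K,Na-phosphate pH 7.4. Mix held an NADPH-generating system and liver microsomes (60 mg protein) from male SD rats given PB 80 mg/kg i.p. plus MC 25 mg/kg p.o. daily for 3 d. Boiled microsomes were the control. Ethyl acetate extract went into DMSO and onto transfected COS-1 cells for 24 h. Normalized firefly/Renilla fold vs vehicle; n=3, t-test.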

Compound: Clc1cnc(Oc2ccc(Oc3ncc(Cl)cc3Cl)cc2)c(Cl)c1 [TCPOBOP, 1,4-bis[2-(3,5-dichloropyridyloxy)]benzene]
- Rat CAR activity (rat CAR [1]): inactive toward rat CAR

Compound: Clc1ccc(-c2nc3sccn3c2C=NOCc2ccc(Cl)c(Cl)c2)cc1 [CITCO, 6-(4-chlorophenyl)imidazo[2,1-b][1,3]thiazole-5-carbaldehyde O-(3,4-dichlorobenzyl)oxime]
- Rat CAR activity (rat CAR [1]): inactive toward rat CAR

Compound: CC1(C)C(C=C(Cl)Cl)C1C(=O)OC(C#N)c1cccc(Oc2ccccc2)c1 (centres unmarked) [cypermethrin]
- Agonistic activity REC20 CAR (rat CAR [2]): - ^c (No effect (REC20 > 30 μM))
- Inverse agonistic activity RIC20 CAR (rat CAR [2]): - ^c (No effect (REC20 > 30 μM))
- PXR activity, fold compared with the control (rat PXR [3]; 1 μM or lower): about 2 fold
- PXR activity, fold compared with the control (rat PXR [3]; concentration range 1–30 μM): about 3 fold
- Agonistic activity REC20 PXR (rat PXR [3]): 0.468 ± 0.0267 µM
- Human CAR agonistic activity (human CAR; ref Baldwin and Roling (2009)): agonists
- Mouse CAR agonistic activity (mouse CAR; ref Baldwin and Roling (2009)): agonists
- Agonistic activity REC20 PPARα (rat PPARα): - ^c (No effect (REC20 > 30 μM))

Compound: pyrethrin
- Mouse PPARα activation (mouse PPARα): activated mouse PPARα

Compound: CC(C)C(C(=O)OC(C#N)c1cccc(Oc2ccccc2)c1)c1ccc(Cl)cc1 (centres unmarked) [fenvalerate]
- Effect on CAR activation induced by artemisinin (rat CAR [2]; artemisinin 10 μM, test compound 0.1–30 μM): significantly inhibited CAR activation by artemisinin
- Agonistic activity REC20 CAR (rat CAR [2]): - ^c (No effect (REC20 > 30 μM))
- Inverse agonistic activity RIC20 CAR (rat CAR [2]): 0.846 µM and 0.846 ± 0.394 µM
- CAR inverse agonistic activity (in words) (rat CAR [2]; up to 30 μM): showed CAR inverse agonistic activity
- Agonistic activity REC20 PXR (rat PXR [3]): 0.617 ± 0.138 µM
- Human CAR agonistic activity (human CAR; ref Abass et al. (2012)): possessed agonistic activity
- Human CAR agonistic activity (human CAR; ref Baldwin and Roling (2009)): agonists
- Change of CAR inverse agonistic activity after incubation with liver microsomes (rat CAR [4]): tended to decrease
- Change of PXR activity upon incubation with rat liver microsomes (rat PXR [5]): markedly decreased; also recorded: significantly decreased
- Mouse CAR agonistic activity (mouse CAR; ref Abass et al. (2012)): not mouse CAR
- Mouse CAR agonistic activity (mouse CAR; ref Baldwin and Roling (2009)): agonists
- Agonistic activity REC20 PPARα (rat PPARα): - ^c (No effect (REC20 > 30 μM))
